Sampled rows, rich in hits. Any-hit rate of the full collection: about 5.3%.
NALP3 yeast inh: NALP3 inhibition in yeast; inhibition, % at 10 µM; 0.39% of 330,000 active; Yeast reconstituted NLRP3/ASC/caspase-1, beta-gal luminescence, 24 h; AID 2825;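 active means inhibition of 50% or more; inactive means inhibition below 50%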
CSC inhib: blocks cancer stem cells; inhibition, % at 7.5 µM; 1.1% of 300,000 active; cancer stem cell-like cells viability, luminescence; in the data active means inhibition above about 75%; inconclusive means no clear call, values can overlap the other calls; tested in HMLE shEcad cells
Mdm2-MdmX inh: human Mdm2/MdmX binding inhibition. O15151+Q00987. inhibition, % at 8 µM. 3% of 330,000 active. SaOS-2 split-luciferase Mdm2/MdmX complementation, luminescence;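 active means inhibition of at least 50% at 8 µM in the primary screen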
Calb FLC: C. albicans growth modulation with fluconazole | C. albicans CaCi-2 + fluconazole, Alamar Blue growth, 48 h | AID 1979 | 0.57% of 300,000 active | growth inhibition, % (concentration not given with the values);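 active means growth inhibition above about 58% in most replicates, limit read from the data, passing the limit was not always enough; inconclusive means exactly half the replicates above a set limit; inactive means most replicates below a set limit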;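 further: all wells also contain fluconazole at 8 µg/ml as a sub-toxic cotreatment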
Beta apoptosis: blocks beta cell apoptosis. 0.8% of 300,000 active. protection from apoptosis, % (test concentration not listed). INS-1E cytokine-induced death, ATP luminescence, 48 h; percent of positive-control rescue, neutral wells zero;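 active means Every replicate reaches about 75%, or at least half do and their mean reaches it too, limit read from the data; inconclusive means At least half of replicates reach the limit but their mean does not; inactive means Under half of replicates reach the limit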;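 further: higher means more ATP so stronger rescue from cytokine killing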
T cruzi repl: T. cruzi replication inhibition. AID 1885. inhibition, % (test concentration not listed). 1.4% of 300,000 active. T. cruzi beta-gal in NIH3T3, luminescence, 90 h;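 active means mean inhibition across valid replicates above about 55%, limit read from the data; inconclusive means mean below that limit but half or more replicates reach it; inactive means mean below it, under half of replicates reach it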;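 further: signal also drops with host cell toxicity which is not excluded here; higher percent means less beta-gal luminescence so fewer parasites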
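Material: NIH/3T3 host cells with β-galactosidase reporter T. cruzi; Input: 5,000 host fibroblasts per well; Medium: DMEM, 2% fetal bovine serum; Compound: 50 nL DMSO compound solution per well; Schedule: 3 h host attachment, then at least 90 h co-culture; Detection: luminescent β-galactosidase signal after 60 min lysis.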
Mdm2-MdmX conf: confirmation of human Mdm2/MdmX interaction inhibitors; shares compounds with Mdm2-MdmX inh; Mdm2-MdmX binding, luminescent assay; inhibition, % at 8 µM; 55% of 10,000 active; AID 489028; in the data active means inhibition above about 40%
Full FLuc ctr: inhibits full-length luciferase, flagging false Mdm2/MdmX hits; shares compounds with Mdm2-MdmX inh; AID 504607; SaOS-2 full-length luciferase counterscreen, luminescence; 77% of 6,200 active; inhibition, % at 8 µM;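 active means mean inhibition at 8 µM reaching about 37%, which flags the compound as non-specific, limit read from the data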;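 further: p53-null SaOS-2 cells with luciferase driven by a doxycycline-inducible promoter; compound on cells about two nights before reading with doxycycline added after day one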
A number is an active result; . = inactive; ? = inconclusive; / = no result shown.

SMILES	NALP3 yeast inh	CSC inhib	Mdm2-MdmX inh	Calb FLC	Beta apoptosis	T cruzi repl	Mdm2-MdmX conf	Full FLuc ctr
COc1cc(C#Cc2c(-c3cncn3C)n(C)c3ccc(-c4ccc(OC)nc4)cc23)cc(OC)c1	.	84	69	/	.	/	.	58
Cc1cc2nc(-c3ccc(SCC(=O)N4CCc5ccccc54)nc3)[nH]c2cc1C	.	.	98.2	.	.	.	42.2	65.4
NC1=NC[C@H](Cc2ccccc2)N1CCCCC1CCCCC1	.	.	78	105	112	.	.	/
COC(=O)CSC1=C(C#N)C(c2ccc(C)o2)CC(=O)N1 (centres undefined)	.	.	58.4	.	.	.	46.9	72.7
O=C1/C(=C/c2ccccc2)NC(=S)N1C(c1ccccc1)c1ccccc1	.	.	51	.	.	.	59	61
CCc1ccc(NC(=O)CN(c2ccc3c(c2)OCO3)S(=O)(=O)c2c(C)noc2C)cc1	.	.	.	.	/	.	/	/
Cc1nn(Cc2ccccc2Cl)c2sc(C(=O)Nc3ccccc3N3CCOCC3)cc12	.	.	55	.	.	.	61	61
Cc1cc(C)c2c(c1)/C(=c1/sc3n(c1=O)CN(c1ccccc1)CN=3)C(=O)N2	.	.	56.9	.	.	.	.	/
COc1ccc(C(=O)N2CCN(Cc3ccccc3)CC2)cc1[N+](=O)[O-]	.	.	.	.	.	.	/	/
C=CCC(Nc1ccccc1)C12C=CC(O1)C(C(=O)OC)=C2C(=O)OC (centres undefined)	.	.	89.1	.	.	.	46.0	.
COc1cccc(/C=C/C(=O)NCC2CCCCC2)c1	.	.	.	.	.	.	/	/
COCCN1CCN(C(=O)C2CCC(=O)N(CCCc3ccccc3)C2)CC1 (centres undefined)	.	.	.	.	.	.	/	/
CN1CCN(CC(O)Cn2c3ccccc3c3ccccc32)CC1 (centres undefined)	.	.	.	/	.	.	/	/
CCOC(=O)c1sc(N(Cc2ccccc2)C(=O)CCl)nc1C	.	.	65	.	.	.	.	/
CN(C)CCCN(C(=O)c1ccc2c(c1)CCCC2)c1nc2cc3c(cc2s1)OCO3	.	.	64	.	.	.	49	56
CCN1C(=O)[C@H]2[C@@H](c3ccc(-c4ccccc4)c(OC)c3)N[C@@](Cc3ccccc3)(C(=O)OC)[C@H]2C1=O	.	.	.	.	.	.	/	/
COc1ccc(/C=c2/sc3n(c2=O)C(c2ccccc2OC)C2=C(N=3)c3ccccc3CC2)cc1O (centres undefined)	.	.	70	.	.	.	87	.
CS(=O)(=O)N1N=C(c2ccco2)CC1c1ccc(Br)cc1 (centres undefined)	.	.	.	.	.	.	/	/
O=S(=O)(c1ccc(Cl)s1)N1CCc2ccccc2C1	.	.	.	.	.	.	/	/
CCCCC1C(=O)N(c2ccccc2)N(c2ccc(O)cc2)C1=O (centres undefined)	.	.	98	/	/	/	.	.
Cc1c(Cl)c([N+](=O)[O-])nn1CCCC(=O)N1CCN(c2ccccc2)CC1	.	/	.	.	/	.	/	/
CC(/C=N\Nc1nnc2c(n1)[nH]c1c(C)cccc12)=C\c1ccco1	.	.	91	.	.	.	40	57
COc1ccc(S(=O)(=O)N2CC(C(=O)O)Oc3ccccc32)cc1 (centres undefined)	.	.	.	.	.	.	/	/
Cc1cc(NC(=O)c2c(-c3c(F)cccc3Cl)noc2C)no1	.	.	.	.	.	.	/	/
Cc1cc(C)c(S(=O)(=O)N2CCCCC2CCNC(=O)C(=O)NC2CC2)c(C)c1 (centres undefined)	.	.	91.8	.	.	.	94.5	.
SMILES	NALP3 yeast inh	CSC inhib	Mdm2-MdmX inh	Calb FLC	Beta apoptosis	T cruzi repl	Mdm2-MdmX conf	Full FLuc ctr
Cc1[nH]c2ccccc2c1C(Nc1nccs1)c1ccncc1 (centres undefined)	.	/	.	.	.	.	/	/
Cc1cc(OCC(=O)N[C@@H](CSCc2ccccc2)C(=O)O)c2c(C)c(C)c(=O)oc2c1	.	.	.	.	.	.	/	/
CC(C)(C)OC(=O)C[C@@H]1C/C=C\C[C@@H](CC(=O)N(CCO)Cc2ccccc2)C(=O)NC[C@H](c2ccccc2)OC1=O	.	.	60	/	.	/	40	71
COCC(=O)N1CCC(Oc2ccc(C(=O)N3CCCCCCC3)cc2)CC1	.	.	.	.	/	.	/	/
COc1ccc(OC)c(-c2cc(C(=O)Nc3ccc(F)cc3F)no2)c1	.	.	58	.	.	.	.	/
Cc1cc(C)c2nc(Nc3nc(-c4ccccc4)cc(=O)[nH]3)nc(C)c2c1	.	.	71.5	.	.	.	.	/
Cc1ccc(S(=O)(=O)Nc2c(NC3CCCCC3)c3ccccc3oc2=O)cc1	.	.	.	.	.	.	/	/
Cc1ccc(NC(=O)C2CCCC2)cc1Cl	.	/	.	.	/	.	/	/
COc1cc(/C=C(\C#N)c2ccccn2)ccc1OCC(=O)Nc1ccc(Br)cc1	.	?	100	.	.	.	94	.
CCc1cc2c(COC(=O)c3c(C)noc3C)cc(=O)oc2cc1O	.	.	.	.	.	.	/	/
CC(=O)NS(=O)(=O)c1ccc(NC(=O)C2c3ccccc3Oc3ccccc32)cc1	.	.	.	.	.	.	/	/
Cc1ccc(Cn2c(SCC(C)C)nc3c2c(=O)[nH]c(=O)n3C)cc1	.	.	60	.	.	.	.	/
N=c1n(CCN2CCCCC2)c2ccccc2n1CC(=O)c1cccc([N+](=O)[O-])c1	.	.	73	.	.	.	.	/
COc1cccc(CN(C)C(=O)c2ccc(NS(=O)(=O)c3ccc(F)cc3)cc2)c1OC	.	.	.	.	/	.	/	/
N=c1n(Cc2ccccc2)c2ccccc2n1CC(O)COc1ccc(Cl)cc1Cl (centres undefined)	.	/	100	?	/	.	100	61
CCOC(=O)[C@H]1[C@H]2COc3ccc(C)cc3[C@@H]2N2C(=O)c3ccc(C)cc3NC(=O)[C@@]12C	.	.	.	/	.	/	/	/
Cc1cc(C)n(CC(=O)c2cccc([N+](=O)[O-])c2)n1	.	/	.	.	.	.	/	/
CCn1c(SCC(=O)Nc2nc(-c3ccccc3)cs2)nc2c1c(=O)n(C)c(=O)n2C	.	.	63.9	.	.	.	.	/
Cc1cc(/C=N/NC(=O)c2cccs2)c(C)n1-c1ccccc1	.	.	93	.	.	.	88	93
Cc1sc2ncnc(NCc3ccccc3)c2c1C	.	.	67.4	.	.	.	.	/
O=C1NC(=S)N/C1=C/c1ccc2c(c1)OCO2	.	.	80.1	.	.	.	50.5	91.1
COc1ccc(-c2csc(NC(=O)Cc3cc(OC)c(OC)c(OC)c3)n2)cc1OC	.	.	.	.	/	.	/	/
